test: Toxicity liver stage against HepG2, at 10uM; assay type: cell-based; parameters: test concentration 10 uM, cell line HepG2-A16-CD81EGFP; settings: human, HepG2-A16-CD81EGFP cells; read-out: INHIBITION
Method in brief: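 Uninfected HepG2-A16-CD81EGFP cells, 3 × 10^3 per well, 1536-well, plated on prespotted compound at 10 μM final, parasite-free screening media added to match infected plates; puromycin 10 μM positive, DMSO 0.5% negative; run in parallel with 48 h PbLuc assay at 37 °C, 5% CO2; viability by CellTiter-Glo luminescence, normalized to controls.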

In order of falling cytotoxicity at 10 µM:
1. COCC1c2c(cnn2CC2CC2)CCN1Cc1ccc(OC)cc1 (centres undefined)  83.3%
2. CCc1nc(C)c(C(=O)NCC2COc3cc(OC)ccc3C2)o1 (centres undefined)  54.6%
3. CCC(=O)N1CCN(Cc2cnc(C)nc2)[C@H]2CS(=O)(=O)C[C@H]21  12.3%
4. NC(=O)C1(Cc2ccc(-c3ccccc3)cc2)CCNC1 (centres undefined)  11.5%
5. O=C(c1cc(-n2cccn2)ccn1)N1CCOc2ccncc21  10.6%
6. CCCc1nc(CN(CC)C(=O)c2ccc3c(c2)nnn3C)no1  9.43%
7. COc1ccc(CN2CC[C@H]3O[C@@H](C(=O)NCC4CC4)CC[C@H]32)cc1  7.31%
8. CCSc1ncc(-c2cc(C3CC3)nc(N)c2C#N)cn1  6.99%
9. Cc1cc(-c2nccs2)nc(C2CCN(Cc3ccc(F)cc3)CC2)n1  6.54%
10. Cc1cnc(C)c(-c2cc(O)c3c(c2)CN(c2ncccn2)CCO3)n1  6.13%
11. O=C(C1NCCc2[nH]cnc21)N1CCC2(C=Cc3ccccc32)CC1 (centres undefined)  5.19%
12. CC(C)(C(=O)N1CCC(C(N)=O)C1)c1ccccc1F (centres undefined)  4.68%
13. COc1ccc(CC(=O)NCCCc2nnc3nc(C)cc(C)n23)cc1  4.45%
14. COC(=O)CN1CCN(c2nc3c(s2)c(C)nn3C)C(C)C1=O (centres undefined)  3.27%
15. COc1ccc(N2CCC(N(C)C(=O)Nc3ccncc3)CC2)cc1  3.12%
16. CC(C)CC(=O)N1CCc2nc(N3CCOCC3)nc(NC(C)C)c2C1  2.86%
17. O=C(NCC(F)(F)F)C1=NOC2(CCCNC2)C1 (centres undefined)  2.16%
18. CCCn1ncc2c(C(=O)Nc3n[nH]c(SC)n3)cc(C3CC3)nc21  1.52%
19. Cc1nc(Cc2ccccc2)nc2sc(C(=O)O)c(C)c12  0.986%
20. CCOc1nc2cnccc2n(CC(=O)NCc2ccc(C)cc2)c1=O  -0.0308%
21. COc1cc(C(=O)NCCS(=O)(=O)N(C)C)c2ccccc2n1  -0.0932%
22. CC(C)COC[C@H]1CC[C@H]2[C@H](CCN2C(=O)c2ccncc2F)O1  -0.171%
23. NC(=O)C(NC(=O)c1cc(Cl)c[nH]1)c1ccccc1 (centres undefined)  -0.589%
24. Fc1cccc2[nH]c(CN3CCc4cncnc4C3)nc12  -1.03%
25. O=C(CCn1ncc2ccccc21)N1CCCC(Cc2cccnc2)C1 (centres undefined)  -1.83%
26. CN(C)[C@@H]1CO[C@H](CNC(=O)c2ccccc2)[C@H]1O  -1.9%
27. COCCNC(=O)[C@H]1CN(c2nnc(C)s2)C[C@H]2OCC[C@@H]12  -1.96%
28. O=C(CCOc1ccccc1)N1CCCC(c2ncc[nH]2)C1 (centres undefined)  -2.68%
29. CCc1nc2ccccc2c(=O)n1CC1(O)CCN(S(C)(=O)=O)CC1  -3.5%
30. NC(=O)c1cn[nH]c1C1CCCN1C(=O)COc1ccccc1 (centres undefined)  -3.93%
31. COCC(=O)N1CC(=O)c2sc(Nc3ccc(F)cc3F)nc2C1  -7.02%
32. Cc1cnn(CC2CCCN2Cc2nc(C)c3ccccc3n2)c1 (centres undefined)  -8.94%
33. CS(=O)(=O)NCC1CCCN(C(=O)c2ccc(F)c(F)c2)C1 (centres undefined)  -10.3%
34. O=S(=O)(c1ccc(-c2cnco2)cc1)N1CCCC2(CCNCC2)CC1  -11.2%
35. CCc1nccn1C1CCCN(C(=O)C2=NN(C)C(=O)CC2)C1 (centres undefined)  -17.7%
36. Cc1cc(C)n(CC2CN(c3nnc(C)c(C)c3C#N)CCO2)n1 (centres undefined)  -18.2%
37. COc1ccc2cc(CNCc3c(C)nn(C)c3N(C)C)ccc2c1  -20.4%
38. CC(C(=O)Nc1ccc(N2CCOCC2)nc1)n1cncn1 (centres undefined)  -33.9%
39. Cc1noc(C)c1CN1CCc2ncnc(-c3ccccc3)c2CC1  -89.9%
40. Cn1cnc(S(=O)(=O)N2CC3(CCN(c4ccccc4)C3)C2)c1  -91.7%
41. c1cc(COC[C@H]2CCC[C@]23CNCCO3)ccn1  -99.1%
42. COc1cc(N2CCCC3(CCN(c4cncnc4)C3=O)C2)ncn1 (centres undefined)  -103%
43. O=C(Cc1cccc(F)c1)N1CCc2ncnc(NC3CCC3)c2CC1  -105%
44. COc1ccc(-c2nc(C3CCNCC3)cc3c2ncn3C)cc1  -124%
